# Measured values reported in article PMC11847724 (Neoplasia (New York, N.Y.), 2025).
# Where two headings read alike, the source gives them in different places.
# What was measured:
# [1] = system: participants with advanced or metastatic solid tumors; type: in vivo, human
# Summary of the method: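 Open-label, first-in-human 3 + 3 escalation in adults with recurrent, locally advanced or metastatic solid tumors lacking standard therapy. Test compound was given orally once daily from 25 up to 700 mg/day (modified Fibonacci steps) in 28-day cycles for 6 to 8 cycles, with no intrapatient escalation. The safety population was everyone dosed at least once. AEs were coded by MedDRA and graded by NCI CTCAE v4.03. DLT was assessed in cycle 1, and MTD was the highest dose with DLT in under one-third of a cohort.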
# rats = details: highest dose administered; cited from earlier work
# [2] = system: advanced or metastatic solid tumors; experiment: Tumor response by RECIST v1.1; type: in vivo, human; details: RECIST v1.1, all doses
# Summary of the method: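 Participants received daily oral test compound at 25 to 700 mg/day in 28-day cycles. Best observed response was listed per participant without statistical analysis.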
smiles,measurement,setting,value
CNC(=O)c1ccccc1Nc1nc(Nc2ccc3c(c2OC)CCC[C@H](N2CCN(CCO)CC2)C3)ncc1Cl [ESK-440],AE: Fatigue,[1]; 350 mg/day (n = 4),2 (50) Number (%) of participants
same,AE: Nausea,[1]; 350 mg/day (n = 4),2 (50) Number (%) of participants
same,AE: Pyrexia,[1]; 350 mg/day (n = 4),1 (25) Number (%) of participants
same,AE: Vomiting,[1]; 350 mg/day (n = 4),1 (25) Number (%) of participants
same,Any AE,[1]; 350 mg/day (n = 4),4 (100) Number (%) of participants
same,Deaths,[1]; 350 mg/day (n = 4),0 Number (%) of participants
same,Grade 3-5 AE,[1]; 350 mg/day (n = 4),2 (50) Number (%) of participants
same,Other serious AEs,[1]; 350 mg/day (n = 4),1 (25) Number (%) of participants
same,Treatment-related AE,[1]; 350 mg/day (n = 4),3 (75) Number (%) of participants
same,Withdrawn from treatment due to AE,[1]; 350 mg/day (n = 4),1 (25) Number (%) of participants
same,AE: Cough,[1]; 500 mg/day (n = 6),1 (17) Number (%) of participants
same,AE: Decreased appetite,[1]; 500 mg/day (n = 6),2 (33) Number (%) of participants
same,AE: Diarrhea,[1]; 500 mg/day (n = 6),2 (33) Number (%) of participants
same,AE: Edema peripheral,[1]; 500 mg/day (n = 6),0 Number (%) of participants
same,AE: Fatigue,[1]; 500 mg/day (n = 6),2 (33) Number (%) of participants
same,AE: Nausea,[1]; 500 mg/day (n = 6),5 (83) Number (%) of participants
same,AE: Pyrexia,[1]; 500 mg/day (n = 6),2 (33) Number (%) of participants
same,AE: Vomiting,[1]; 500 mg/day (n = 6),5 (83) Number (%) of participants
same,Any AE,[1]; 500 mg/day (n = 6),6 (100) Number (%) of participants
same,Deaths,[1]; 500 mg/day (n = 6),0 Number (%) of participants
same,Grade 3-5 AE,[1]; 500 mg/day (n = 6),1 (17) Number (%) of participants
same,Other serious AEs,[1]; 500 mg/day (n = 6),1 (17) Number (%) of participants
same,Treatment-related AE,[1]; 500 mg/day (n = 6),5 (83) Number (%) of participants
same,Withdrawn from treatment due to AE,[1]; 500 mg/day (n = 6),2 (33) Number (%) of participants
same,participants reporting a DLT,[1]; 500 mg/day treatment group,1 participants
same,AE: Cough,[1]; 700 mg/day (n = 5),0 Number (%) of participants
same,AE: Decreased appetite,[1]; 700 mg/day (n = 5),2 (40) Number (%) of participants
same,AE: Diarrhea,[1]; 700 mg/day (n = 5),1 (20) Number (%) of participants
same,AE: Edema peripheral,[1]; 700 mg/day (n = 5),1 (20) Number (%) of participants
same,AE: Fatigue,[1]; 700 mg/day (n = 5),4 (80) Number (%) of participants
same,AE: Nausea,[1]; 700 mg/day (n = 5),5 (100) Number (%) of participants
same,AE: Pyrexia,[1]; 700 mg/day (n = 5),0 Number (%) of participants
same,AE: Vomiting,[1]; 700 mg/day (n = 5),3 (60) Number (%) of participants
same,Any AE,[1]; 700 mg/day (n = 5),5 (100) Number (%) of participants
same,Deaths,[1]; 700 mg/day (n = 5),1 (20) Number (%) of participants
same,Grade 3-5 AE,[1]; 700 mg/day (n = 5),4 (80) Number (%) of participants
same,Other serious AEs,[1]; 700 mg/day (n = 5),0 Number (%) of participants
same,Treatment-related AE,[1]; 700 mg/day (n = 5),5 (100) Number (%) of participants
same,Withdrawn from treatment due to AE,[1]; 700 mg/day (n = 5),2 (40) Number (%) of participants
same,participants reporting a DLT,[1]; 700 mg/day treatment group,2 participants
same,deaths considered by investigators related to ESK-440,[1]; 4 deaths during study,None
same,AE cough,[1]; Overall (N = 32),16%
same,AE decreased appetite,[1]; Overall (N = 32),28%
same,AE diarrhea,[1]; Overall (N = 32),25%
same,AE fatigue,[1]; Overall (N = 32),53%
same,AE nausea,[1]; Overall (N = 32),53%
same,AE peripheral edema,[1]; Overall (N = 32),16%
same,AE pyrexia,[1]; Overall (N = 32),19%
same,AE vomiting,[1]; Overall (N = 32),38%
same,AE: Cough,[1]; Overall (N = 32),5 (16) Number (%) of participants
same,AE: Decreased appetite,[1]; Overall (N = 32),9 (28) Number (%) of participants
same,AE: Diarrhea,[1]; Overall (N = 32),8 (25) Number (%) of participants
same,AE: Edema peripheral,[1]; Overall (N = 32),5 (16) Number (%) of participants
same,AE: Fatigue,[1]; Overall (N = 32),17 (53) Number (%) of participants
same,AE: Nausea,[1]; Overall (N = 32),17 (53) Number (%) of participants
same,AE: Pyrexia,[1]; Overall (N = 32),6 (19) Number (%) of participants
same,AE: Vomiting,[1]; Overall (N = 32),12 (38) Number (%) of participants
same,Any AE,[1]; Overall (N = 32),31 (97) Number (%) of participants
same,Deaths,[1]; Overall (N = 32),4 (13) Number (%) of participants
same,Grade 3-5 AE,[1]; Overall (N = 32),15 (47) Number (%) of participants
same,Other serious AEs,[1]; Overall (N = 32),9 (28) Number (%) of participants
same,Withdrawn from treatment due to AE,[1]; Overall (N = 32),7 (22) Number (%) of participants
same,at least 1 AE,[1]; Overall (N = 32),97%
same,deaths reported during the study,[1]; Overall (N = 32),4
same,grade 3+ AEs,[1]; Overall (N = 32),47%
same,withdrew from treatment due to AEs,[1]; Overall (N = 32),22%
same,nature of the DLT,"[1]; all 3 cases, considered related to ESK-440",grade 3 nausea
same,participants reporting a DLT,[1]; all dose groups,Three
same,"changes in vital signs, ECG findings, physical exam findings, pulmonary function tests",[1]; during the study,no clinically significant changes
same,decline in ECOG performance status,[1]; from baseline,13 participants
same,QTcF value meeting protocol-defined DLT criterion (>500 msec),[1]; in vivo,No patient
same,no change from baseline in ECOG performance status,[1]; in vivo,Nineteen
same,SAEs considered related to ESK-440,"[1]; of SAEs in nine participants, nausea",1
same,maximum tolerated dose (MTD),"[1]; oral, 28-day cycle, DLT in cycle 1",500 mg/day
same,highest non-severely toxic dose (HNSTD),rats,30 mg/kg
same,best overall response: stable disease,[2],7 participants
same,complete or partial response,[2],No participant
